In the RNAGym collection of RNA variant scans (doi:10.1126/science.aae0568):
Fewer inactive variants are shown than the library holds.

B1: tRNA (parent)
chain: GUUCCGUUGGCGUAAUGGUAACGCGUCUCCCUCCUAAGGAGAAGACUGCGGGUUCGAGUCCCGUACGGAACG

Variants of: B1
Test: yeast fitness relative to wild type (ratio to wild type); higher = fitter; tRNA-Arg(CCU), competitive growth, 37 C, YPD
Summary of the method: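 For this measurement, the tRNA-Arg(CCU) gene was varied by chemical synthesis at a 3% per-site mutation rate across 69 sites, and each variant was placed at the native genomic locus in Saccharomyces cerevisiae. The pooled strains went through a 24-hour competition in YPD at 37°C in six parallel replicates, with amplicons from start and end populations read by 100-nucleotide paired-end sequencing. Darwinian fitness relative to wild type followed from the change in each genotype's frequency. Genotypes needed ≥ 100 starting reads, and estimates < 0.5 were set to 0.5.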

| Variant | yeast fitness |
| --- | --- |
| GUUCCGUGGGCGUAAUGGUAACGCGUCUCCCUCCUAAGGAGAAGACUACGGGUUCGAGUCCCGUACGGAACG | 0.531 |
| GUUCCGUGGGCGUAAUGGUAACGCGUCUCCCUCCUAAGGAGAAGACUGCGAGUUCGAGUCCCGUACGGAACG | ≤ 0.5 |
| GUUCCGUGGGCGUAAUGGUAACGCGUCUCCCUCCUAAGGAGAAGACUGCGGAUUCGAGUCCCGUACCGAACG | 0.521 |
| GUUCCGUGGGCGUAAUGGUAACGCGUCUCCCUCCUAAGGAGAAGACUGCGGGUUCGAUUCCCGUGCAGAACG | 0.547 |
| GUUCCGUGGGCGAAAUGGUAACGCGUCUCCCUCCUAAGGAGAGGACUGCGGGAUCGAGUCCCGUACGAAACG | ≤ 0.5 |
| GUUCCGUGGGCGCAAUGGUAACGCGUCUCCCUCCUCAGGAGAAGACUGCGGGCUCGAGUCCCGUACGGAACG | ≤ 0.5 |
| GUUCCGUGGGCGUAAUGGUAACGCGACUCCCUCCUAAGGGGACGACUGCGGGUUGGAGUACCGUACGGAACG | ≤ 0.5 |
| GUUCCGUGGGCGUAAUGGUAACGCGACUCCCUCCUAAGGAGACGACUGCGGGUUCGAGUCCCGUACGGAACG | 0.55 |
| GUUCCGUGGGCGUAAUGGUAACGCGACUCCCUCCUAAGGAGACGACUGUGGGUUGGAGUACCGUACGGAACG | ≤ 0.5 |
| GUUCCGUGGGCGUAAUGGUAACGCGACUCCUUCCUAAGGAGAAGACUGCGGGUUCGAGUCCCGUACGGAACG | 0.52 |
| GUUCCGUGGGCGUAAUGGUAACGCGACUCCCUCCUAAGGAGAAGACUGCGGAUUCGAGUCCCGUACGGAACG | 0.59 |
| GUUCCGUGGGCGUAAUGGUAACGCGCCUCCCUCCUAAGGAGAAGACUGCGGGUUCGAGUUCCGUACGGAACG | ≤ 0.5 |
| GUUCCGUGGGCGUAAUGGUAACGCGUCACCCUCAUAAGGAGAAGACUGCGGGUUCGAGUCCCGUAAGGAACG | ≤ 0.5 |
| GUUCCGUGGGCGUAAUGGUAACGCGUCACCCUCGUAAGCAGAAGACUGCGGGUUCGGGUCCCGUAUGGAACG | ≤ 0.5 |
| GUUCCGUGGGCGUAAUGGUAACGCGUCUCCCCCCUAAGGAGAAGACUGCGGGUUCGAGUCCCGUAUGGAACG | ≤ 0.5 |
| GUUCCGUGGGCGUAAUGGUAACGCGUCUCCCUCCAAAGGAGAAGACUGCGGGUUCGAGUCCCGUACGGAACG | ≤ 0.5 |
| GUUCCGUGGGCGUAAUGGUAACGCGUCUCCCUCCAAAGGAGAAGACUGCGGGUUCGAGUCCCGUACGGAUCG | ≤ 0.5 |
| GUUCCGUGGGCGUAAUGGUAACGCGUCUCCCUCCAAAGGAAAAGACUGCGGGUAUGAGUCCCGUACGGAACG | ≤ 0.5 |
| GUUCCGUGGGCGUAAUGGUAACGCGUCUCCCUCCCAAGGAGAAGACUGCGGGUUCGCGUCCCGUACGGAACG | ≤ 0.5 |

| Variant | yeast fitness |
| --- | --- |
| GUUCCGUGGGCGUAAUGGUAACGCGUCUCCCUCCGAAGGAGAAGACUGCGGGUUCGAGUCCCGUACGGACCG | 0.536 |
| GUUCCGUGGGCGUAAUGGUAACGCGUCUCCCUCCUAAGGAGAAGACGGAGGGUUCGAGUCCCGUACGGUACG | ≤ 0.5 |
| GUUCCGUUAGCGUCAUGGUAACGCGUCUCCCUCCUAAGGAGGAGACUGGGGGUCCGAGUCCCCUACGGAUCG | ≤ 0.5 |
| GUUCCGUUAGCGUCAUGGUAAGGCGUCUCCCUCCUAAGGAGAAGCCUGCGCGUUCGAGUCCCGCACGGAACG | ≤ 0.5 |
| GUUCCGUUAGCGUCAUGGUAACGCGUCUCCCUCCUAAGGAGAAGACUGCGGGUUUGAGUCCCGUACGGAACG | ≤ 0.5 |
| GUUCCGUUAGCGUCAUGGUAACGCGUCUCCCUCCUAACGAGAAGACUGCGGGUUCGAGUCCCGUACGAAACG | ≤ 0.5 |
| GUUCCGUUAGCGUCAUGGUAACGCGUCUCCCACCUAAGGAGAAGACUGCGGGUUCGAGUCCCGUACGGAGCG | ≤ 0.5 |
| GUUCCGUUAGCGUGAUGGUAAUGCGUCUCCAUCUUCAGGAGAAGCCUGCGGGUUCGAGUCUCGAACGGAACG | 0.546 |
| GUUCCGUUAGCGUGAUGGUAACGCGUCUUCCACCUAAGGAGAUGACUGCGGGUUCGAGUCCCGUACGGAACG | ≤ 0.5 |
| GUUCCGUUAGCGUGAUGGUAACACGUCUCCCUCCUAAGGACAAGACUGCGCGUUCGAGUCCCGUACGGAACG | ≤ 0.5 |
| GUUCCGUUAGCGUUAUGGUAUCGCGUCUCCCUCCUAAGGAGAAGACUGCGGGUUCGAGUCCCGUGCGGAACG | 0.556 |
| GUUCCGUUAGCGUUAUGGUAACGCGUCUGCCUCAUAAGGAGAAGACUGCGGGUACGAGUCCCGUACGGAACG | ≤ 0.5 |
| GUUCCGUUAGCGUUAUGGUAACGCGUCUCCCUCCUAAGGAGAAGACUCCGGGUUCGAGUCCCGUACGGAACG | ≤ 0.5 |
| GUUCCGUUAGCGUAGUGGUAACGCGUCUCCCUCCUAAGGAGAAGACUGCGGGUUCGAGUCCCGUACGGAACG | 0.884 |
| GUUCCGUUAGCGUAGUGGUAACGCGUCUCCCUCCUAAGGAGAGGACUGGGGGGUCGAGUCCCGUACGGAACG | 0.553 |
| GUUCCGUUAGCGUAUUGGUGACGCGUCUCCCUCCUAAGGAGAACACUGCGGGUUCGAGUCUCGUACGGAACG | ≤ 0.5 |
| GUUCCGUUAGCGUAAUGGUGUCGCGUCUCCCUCCUAAGGAGAAGACUGCGGGUUCGAGUCCCGUACGGAACG | 0.57 |
| GUUCCGUUAGCGUAAUGGUGACGCGUCUCCCUCCUAAGGCGUCGACUACGGGUUCGAGUCCCGUACGGAACG | ≤ 0.5 |
| GUUCCGUUAGCGUAAUGGUGACGCGUCUCCCUCCUAAGGAGAAGACUGCGGGUUCGAGUCCUGUACGGAACG | 0.736 |
